PABP polyA inh: PABP-poly(A) binding inhibition. P11940. AID 2014. actives 1% (n = 290,000). calls only at 35 µM. PABP-poly(A) RNA binding, fluorescence polarization;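 further: calls also rest on retests at 20 µM and on dose response follow-up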
Target sequence (P11940 whole entry, looked up): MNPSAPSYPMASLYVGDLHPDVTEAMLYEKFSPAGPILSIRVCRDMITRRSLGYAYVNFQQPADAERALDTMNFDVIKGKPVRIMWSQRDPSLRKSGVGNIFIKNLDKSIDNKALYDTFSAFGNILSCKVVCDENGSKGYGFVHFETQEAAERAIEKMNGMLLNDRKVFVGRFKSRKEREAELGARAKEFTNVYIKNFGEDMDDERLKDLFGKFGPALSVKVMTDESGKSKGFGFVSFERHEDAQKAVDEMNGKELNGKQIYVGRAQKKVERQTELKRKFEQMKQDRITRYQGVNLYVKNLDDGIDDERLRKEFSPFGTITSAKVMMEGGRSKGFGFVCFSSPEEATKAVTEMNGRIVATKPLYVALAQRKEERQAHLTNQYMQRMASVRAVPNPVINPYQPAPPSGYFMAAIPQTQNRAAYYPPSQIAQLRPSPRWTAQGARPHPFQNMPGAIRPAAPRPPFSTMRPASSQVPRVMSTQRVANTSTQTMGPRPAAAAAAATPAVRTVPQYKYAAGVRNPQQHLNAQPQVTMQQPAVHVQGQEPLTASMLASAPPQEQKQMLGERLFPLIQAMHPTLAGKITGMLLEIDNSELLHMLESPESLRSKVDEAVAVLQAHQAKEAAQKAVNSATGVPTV
eIF4H inh: inhibitors of RNA binding by human eIF4H; Q15056; eIF4H fluorescence polarization binding assay; inhibition, % at 35 µM; actives 0.94% (n = 290,000); AID 2012;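 further: calls also rest on retests at 20 µM and on dose response follow-up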
SKN-1 block: blocks SKN-1 activity in C. elegans | inhibition, % at 21.8 µM | C. elegans VP596 Pgst-4::GFP/RFP ratio, acrylamide-induced, 24 h | actives 0.49% (n = 360,000) | AID 624304;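 active means interference check ratio from 0.5 to 1.5 plus GFP to RFP signal ratio inhibition reaching or exceeding a fixed threshold, cut at about 30% in these data, passing the limit was not always enough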
PABP1 MLLE inh: inhibitors of microRNA-mediated deadenylation, human PABP1 MLLE binding | P11940 | GST-MLLE / FITC-PAM2 fluorescence polarization | inhibition, % at 20 µM | actives 0.36% (n = 360,000) | AID 588489; in the data active means inhibition above about 35%, passing the limit was not always enough;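 further: plate controls were DMSO wells with GST-MLLE for no effect and wells lacking GST-MLLE protein for full effect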
MT1-MMP act inh: blocks activation of human MT1-MMP; AID 651647; HT1080 RFP-PRO-GFP cells, GFP/RFP ratio fluorescence, overnight; percent of plate control window, DMSO zero; P50281; GFP/RFP ratio change, % at 20 µM; actives 0.061% (n = 360,000);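 active means GFP/RFP ratio change of at least 30% with cell ATP level not reduced by more than half and red fluorescence within 50% of control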
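system = RFP-PRO-GFP reporter HT1080 cells | dosing = 20 µM single dose, 1% DMSO | timing = overnight cell settling, then overnight compound exposure, 37 °C, 5% CO2 | read-out basis = GFP/RFP fluorescence ratio | controls = DMSO and RFP-L50D-GFP cell wells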
The depositor's hits bear a star; i = inactive; ? = inconclusive; . = not tested or not shown; + = active, no number; ! = not confirmed by another sample. This is a sample that favours compounds with a hit; in the whole collection about 1.8% have one here. Unless noted, how the calls were made is not given here.

SMILES	PABP polyA inh	eIF4H inh	SKN-1 block	PABP1 MLLE inh	MT1-MMP act inh
COc1cccc(F)c1C(=O)NC(=O)Nc1ccc2nc(C)oc2c1	+	82	1	82	-10
O=C(CCc1ccccc1)NC1CCS(=O)(=O)C1 (stereo unspecified)	.	.	-3	13	6
CC(=O)NC(Cc1ccccc1)C(=O)OCC(=O)c1ccccc1 (stereo unspecified)	i	-2	-6	16	4
COc1cc2nc3n(c(=O)c2cc1OC)-c1ncccc1C(=O)NC3Cc1ccccc1 (stereo unspecified)	.	.	11	3	1
CC1CN(C(=O)c2cccs2)CCN1C(=O)c1cccs1 (stereo unspecified)	i	12	43*	8	-4
CN(C)CCOC(c1ccccc1)c1ccccc1	i	1.6*!	-6	-6	0
COc1cc(C=Nc2ccccc2C(=O)Nc2ccccc2)cc(OC)c1OC	+	3.3*	-5	9	-1
c1ccc(-c2ccc(-n3ccnc3)cc2)cc1	i	-12	82*	5	-2
CC(=O)NC(Cc1ccccc1)C(=O)OCC(=O)c1ccc(Cl)cc1 (stereo unspecified)	+	+	-4	-12	3
Cc1oc(-c2ccc(Cl)cc2)cc1-c1nn2c(-c3ccco3)nnc2s1	+	64*	.	.	.
COc1ccccc1CCC(=O)Nc1ccc2c(c1)c(=O)n(C)n2Cc1cccc(C(F)(F)F)c1	.	.	16	-15	-9
Cc1ccc(CSCC(=O)N2CCOCC2)cc1	i	-19	44*	8	-2
O=C(O)c1ccccc1-c1ccc(/C=C/c2cc(C(F)(F)F)[nH]c(=O)n2)o1	i	?	-23	i	-82
O=S(=O)(c1ccc2nc(-c3ccco3)c(-c3ccco3)nc2c1)N1CCOCC1	+	95*	-3	23	-1
N/C(=N\OC(=O)/C=C/c1ccccc1)c1ccc(Cl)cc1	i	1	25	-3	1
CC(=O)Nc1c(Br)cc2c(c1Br)Cc1cc(Br)ccc1-2	.	.	4	11	-4
O=C(CCN1CCOCC1)NNC(=S)NC(=O)c1ccccc1	i	2	11	38*	2
CSc1nc(-c2ccco2)nn1C(=O)c1ccccc1	i	12	21	10	0
N=c1c(C(=O)NCc2ccc(F)cc2)cc2c(=O)n3ccccc3nc2n1Cc1ccco1	i	48	4	-18	-13
CN(C)c1nc(N(C)C)c2cnn(C)c2n1	.	.	19	-1	0
CCCn1nc(CC(=O)O)c2ccccc2c1=O	i	6	-5	-5	4
O=C(CCN1C(=O)c2ccccc2S1(=O)=O)Nc1ccc(C(=O)O)cc1	i	-11	-14	0	2
Cc1ccc(N/C=C/C(=O)c2cccs2)cc1	i	-6	42*	-8	-3
CC1ON=C(c2ccc(F)cc2)NC1=O (stereo unspecified)	.	.	7	-17	5
Oc1[nH]c(N=C2N=c3ccccc3=N2)c2ccccc12	+	80*	22	13	-4
SMILES	PABP polyA inh	eIF4H inh	SKN-1 block	PABP1 MLLE inh	MT1-MMP act inh
O=C(/C=C/c1ccccc1)NC(=S)NNC(=O)c1cnccn1	i	14	18	-15	15
O=C1/C(=C\c2ccc(Br)o2)SC(=Nc2ccccc2)N1c1ccccc1	+	55*	0	9	-13
CCOc1ccc(/C=c2\sc3nc(-c4ccco4)nn3c2=O)cc1OCC	i	33	-10	43*	1
COc1ccc(CCC(=O)Nc2ccccc2C(F)(F)F)cc1	+	80*	11	-2	-8
CCn1c(SCC(=O)Nc2ccc(OC)c(OC)c2)nnc1-c1ccco1	i	-9	-4	10	8
C1C2CC3C1C3C2=NN=C1C2CC3C(C2)C13	.	.	-8	10	1
Cc1c(C(=O)C(=O)NCCc2ccc(S(N)(=O)=O)cc2)c2ccccc2n1C	+	93*	-3	-6	2
O=C(CSc1ccc(-c2ccco2)nn1)NCc1ccc(F)cc1	i	21	9	26	-1
CCCn1cnc2sc(C(N)=O)c(C)c2c1=O	i	-6	27	1	1
O=S1(=O)CC(O)C(Nc2ccc(Cl)cc2)C1 (stereo unspecified)	i	-3	-13	7	0
CCCN(CCC)S(=O)(=O)c1ccc(C(=O)OCCN2C(=O)c3cccc4c(N5CCOCC5)ccc(c34)C2=O)cc1	+	129*	-47	112	-134
Cc1cccc(C)c1NC(=O)CN(C)C(=O)c1cccc(S(=O)(=O)N2CCN(c3ccccc3)CC2)c1	+	71	-3	2	4
Cc1ccccc1-n1c(C)cc(/C=C(\C#N)C(=O)NCC2CCCO2)c1C (stereo unspecified)	+	88*	7	4	-1
CCc1nnc(NC(=O)c2cc(-c3ccco3)nc3ccccc23)s1	i	76*	-1	-7	-9
Cc1ccc(SC[C@H](C)CN2CC[C@H](C)CCC2=O)cc1	i	-1	7	1	-3
O=C(O)c1ccc2c(c1)[C@@H]1C=CC[C@@H]1[C@H](c1ccccn1)N2	.	.	44*	42*	-4
Clc1ccc(-c2nnc(-c3ccccc3Cl)o2)cc1	i	-8	62*	4	1
Cc1ccccc1CN1C[C@@H]2C[C@@H](c3cn[nH]c3-c3ccccc3)N3CCC[C@@]23C1=O	i	1	2	-10	-3
CCc1nc2c(OCCC3CCCCC3)cccn2c1N(C=O)Cc1ccccc1	.	.	13	21	-6
N#Cc1ccc(COC(=O)CN2C(=O)NC3(CCCC3)C2=O)cc1	.	.	-4	15	3
COc1ccc(NC(=O)C2CC(=O)N(c3ccc(C)cc3)C2)cc1S(=O)(=O)N1CCCCC1 (stereo unspecified)	.	.	10	7	2
COC(=O)c1cc(C)c(C)cc1NC1OC(CO)C(O)C1O (stereo unspecified)	.	.	-18	-7	-7
COc1ccc(/C=C2\SC(=O)N(CC(=O)Nc3ccc(O)cc3)C2=O)cc1OC	i	-4	3	-12	7
CCOc1ccc(-c2csc(/C(C#N)=C\c3ccc(O)c([N+](=O)[O-])c3)n2)cc1	i	58*	7	-25	-2
c1ccc2c(c1)NC(c1ccncc1)n1c-2nc2ccccc21 (stereo unspecified)	i	4	34*	-8	-17
O=C(N/N=C/c1ccc(OC(=O)c2ccccc2Cl)cc1)c1cc(O)cc(O)c1	+	92*	-10	0	5
O=C(COC(=O)c1ccccc1Br)Nc1ccc2[nH]c(=O)[nH]c2c1	.	.	19	1	1
CNC(=O)OCc1snc(-c2ccccc2)c1COC(=O)NC	.	.	12	-1	1

Screening data: PubChem, Sanford-Burnham Center for Chemical Genomics
